CDK5 inh: inhibitors of human CDK5/p35 kinase; Q00535+Q15078; Recombinant CDK5/p35, ADP-Glo luminescence, 60 min; inhibition, % at 10 µM; 330,000 compounds, 0.01% hits; AID 488839;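 active = highest replicate inhibition of at least 50% and at least 75% of replicates reaching 50%; inconclusive = only one of the two criteria met; inactive = both criteria failed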;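 also: plate controls were DMSO neutral control for no effect and GW8510 at 10 µM for full effect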
CAL PDZ FP-1: human CAL PDZ-peptide interaction inhibition. purified CAL PDZ, TMR-peptide fluorescence polarization, 1 h. AID 504414. inhibition, % at 20 µM. 330,000 compounds, 0.02% hits;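 active = highest replicate inhibition of at least 40%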;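 also: plate controls were DMSO neutral control wells for no effect and unlabeled competitor peptide control wells for full effect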
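material = purified tagged CAL PDZ domain construct (CerCALP) | compound dosing = 20 µM, one dose | times = 1 h at RT | measured by = fluorescence polarization from S- and P-plane intensities, G-factor corrected | read-out = inhibition from polarization loss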
CAL PDZ FP-2: inhibitors of human CAL PDZ peptide binding; purified CAL PDZ, TMR-peptide fluorescence polarization, 1 h; inhibition, % at 24.9 µM; 300,000 compounds, 0.92% hits;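 active = mean inhibition of at least 30% with at least half of replicates also reaching 30%; inconclusive = no clear call, values can overlap the other calls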;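 also: 0% = DMSO neutral control and 100% = excess unlabeled competitor peptide PRC23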
S100A4 inh HTS: inhibitors of human S100A4 binding to myosin IIA peptide; S100A4/TAMRA-MyoIIA peptide fluorescence polarization; inhibition, % at 10.7 µM; 360,000 compounds, 0.14% hits; AID 652163;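 active = mean inhibition of at least 70% across replicates, with every replicate also reaching that level; inconclusive = mean inhibition reaches 70% but some replicates fall short; inactive = mean inhibition below 70%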
Target sequence (P26447 whole entry, looked up): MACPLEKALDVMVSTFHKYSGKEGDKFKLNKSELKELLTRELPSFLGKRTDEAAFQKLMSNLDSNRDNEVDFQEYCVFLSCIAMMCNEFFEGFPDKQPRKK
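Material: human S100A4 monomer with TAMRA-labelled myosin IIA peptide; buffer or medium: HEPES pH 7.2 with CaCl2, KCl, NaCl, DTT, Triton; compound dosing: one concentration per compound; schedule: 5 min incubation before reading; benchmarks: neutral control DMSO, positive control TFP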
Statin myotox sup: suppressors of simvastatin-induced myotoxicity in C2C12 myotubes; 330,000 compounds, 0.78% hits; ATP luminescence, 48 h; scaled: DMSO 0, geranylgeraniol control 100; rescue of ATP level, % at 7.49 µM;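 active = mean ATP rescue above about 67%, or every replicate alone reaching that limit, limit read from the data, passing the limit was not always enough; inconclusive = no clear call, values can overlap the other calls; inactive = mean under the limit and some replicate under it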;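 also: myotubes were challenged with 10 µM simvastatin during compound exposure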
dFosB act: enhances mouse delta FosB homodimer DNA binding; P13346; purified delta FosB, TAMRA-CDK5 oligo fluorescence polarization; percent of positive-control signal above neutral wells; activation, % at 25 µM; 340,000 compounds, 0.99% hits; AID 493131;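 active = mean activation above about 17%, with every replicate also reaching it, limit read from the data, passing the limit was not always enough; inconclusive = only one of the two conditions met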
Target sequence (P13346 whole entry, looked up): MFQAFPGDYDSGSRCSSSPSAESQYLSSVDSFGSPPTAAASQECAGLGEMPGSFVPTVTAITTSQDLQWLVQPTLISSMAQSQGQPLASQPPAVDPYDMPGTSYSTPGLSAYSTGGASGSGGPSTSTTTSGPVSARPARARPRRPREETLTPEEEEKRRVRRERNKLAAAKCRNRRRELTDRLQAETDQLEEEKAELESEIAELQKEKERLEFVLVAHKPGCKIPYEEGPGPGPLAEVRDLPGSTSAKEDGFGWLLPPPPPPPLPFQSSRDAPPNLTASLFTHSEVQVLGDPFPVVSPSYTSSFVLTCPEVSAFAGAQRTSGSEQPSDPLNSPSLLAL
* hit, by the source's call. A selection: hits, their analogues and other compounds. The true share with any hit is near 2%.

Results for Cn1c(-c2ccc(Br)cc2)cnc1NCc1cccnc1 ?
CDK5 inh: 1; CAL PDZ FP-1: -1; CAL PDZ FP-2: -2; Statin myotox sup: 2; dFosB act: -4

How did C[C@@H]1CN([C@H](C)CO)C(=O)Cc2cc(NS(=O)(=O)c3ccc(Cl)cc3)ccc2O[C@H]1CN(C)CC1CCCCC1 do in these assays?
S100A4 inh HTS: 1; Statin myotox sup: 124*

What do the screens show for `CCOC(=O)CN1CC23C=CC(O2)C(C(=O)NC2CCCCC2)C3C1=O` (stereo unspecified)?
CDK5 inh: 1; CAL PDZ FP-1: 1; CAL PDZ FP-2: -3; Statin myotox sup: 108*; dFosB act: -2

What do the screens show for `Cc1cc(C)c2nc(N(CCCN(C)C)C(=O)C3=COCCO3)sc2c1`?
CDK5 inh: 0; CAL PDZ FP-1: -2; CAL PDZ FP-2: -3; S100A4 inh HTS: -3; Statin myotox sup: -9; dFosB act: -1

What do the screens show for `CCN(CC(=O)Nc1ccc2c(c1)OCCO2)C(=O)c1cccc(OCC(C)C)c1`?
CDK5 inh: -3; CAL PDZ FP-1: -1; S100A4 inh HTS: -4; Statin myotox sup: 13; dFosB act: 1

What do the screens show for `CCc1ccc(/C=N/N2CCN(c3ccccn3)CC2)cc1`?
CDK5 inh: -2; CAL PDZ FP-1: 1; CAL PDZ FP-2: -3; S100A4 inh HTS: 2; dFosB act: -2

How did Cc1nc(=S)n(-c2ccccc2)[nH]1 do in these assays?
CDK5 inh: 1; CAL PDZ FP-1: -2; Statin myotox sup: -7; dFosB act: 5

How did O=C(COC(=O)c1ccc2ncsc2c1)NCc1ccc(F)cc1 do in these assays?
CDK5 inh: 2; CAL PDZ FP-1: 0; CAL PDZ FP-2: 54*; S100A4 inh HTS: -2; Statin myotox sup: -3; dFosB act: 3

What do the screens show for `Clc1ccc(-c2nsc(N3CCOCC3)n2)c(Cl)c1`?
CDK5 inh: 1; CAL PDZ FP-1: -1; CAL PDZ FP-2: 62*; S100A4 inh HTS: 5; Statin myotox sup: -12; dFosB act: -1

How did CCN(CC(=O)NC(C)C)C(=O)C(CCSC)NC(=O)c1ccccc1OC (stereo unspecified) do in these assays?
CDK5 inh: 0; CAL PDZ FP-1: -1; S100A4 inh HTS: -3; dFosB act: -2

Results for CCCc1ccc(C(=O)/C=C/N(C)C)cc1 ?
CDK5 inh: -5; CAL PDZ FP-1: -4; CAL PDZ FP-2: 53*; S100A4 inh HTS: -3; Statin myotox sup: 3; dFosB act: -8

How did CCC1(CC)C(=O)NC(=O)NC1=Nc1cccc(OC)c1 do in these assays?
CDK5 inh: 0; CAL PDZ FP-1: -1; CAL PDZ FP-2: 0; Statin myotox sup: 117*; dFosB act: -4

What do the screens show for `Nc1cccc(/C=C/c2ccncc2)c1`?
CDK5 inh: 0; CAL PDZ FP-1: -2; CAL PDZ FP-2: 74*; S100A4 inh HTS: -7; dFosB act: 3

What do the screens show for `Cc1nc2nc(C)n(CCN3CCOCC3)c(=O)c2c(-c2cccc([N+](=O)[O-])c2)c1C(=O)CCCCCCCCCCN1CCC(c2ccccc2)(c2ccccc2)CC1`?
CDK5 inh: -1; CAL PDZ FP-1: -16; CAL PDZ FP-2: -2; S100A4 inh HTS: 8; dFosB act: 37*

How did Cc1nnc(-c2ccccc2)c(=O)n1/N=C/c1c(O)ccc2ccccc12 do in these assays?
CDK5 inh: 0; CAL PDZ FP-1: 0; CAL PDZ FP-2: -1; Statin myotox sup: 84*; dFosB act: -5

How did CC(=O)c1cccc(CN2CCN(CC=C(C)C)C(CCO)C2)c1 (stereo unspecified) do in these assays?
CDK5 inh: 1; CAL PDZ FP-2: 51*; S100A4 inh HTS: 5; Statin myotox sup: -15; dFosB act: 7

How did O=Cc1ccc(OC(=O)/C=C/c2ccccc2)cc1 do in these assays?
CDK5 inh: 2; CAL PDZ FP-1: 0; CAL PDZ FP-2: 79*; S100A4 inh HTS: -1; Statin myotox sup: -5; dFosB act: 6

How did Cn1cc([N+](=O)[O-])c(C(=O)Nc2ccn(Cc3c(F)c(F)cc(F)c3F)n2)n1 do in these assays?
CDK5 inh: 1; CAL PDZ FP-1: -3; Statin myotox sup: 144*; dFosB act: 1

How did O=C(NCC[C@H]1CC[C@@H](NC(=O)C2CCC2)[C@H](CO)O1)c1cc(Cl)cc(Cl)c1 do in these assays?
S100A4 inh HTS: 6; Statin myotox sup: 1

Results for COc1ccccc1CNC(=S)NCc1ccc(F)cc1 ?
CDK5 inh: 1; CAL PDZ FP-1: -3; CAL PDZ FP-2: -1; S100A4 inh HTS: -5; Statin myotox sup: 0; dFosB act: -3

What do the screens show for `CC(C)CCC(CCN1CCCC1)c1ccc2c(c1)OCO2` (stereo unspecified)?
CDK5 inh: 1; CAL PDZ FP-1: -1; CAL PDZ FP-2: 74*; S100A4 inh HTS: -1; Statin myotox sup: -35; dFosB act: -4

Results for C#CCOCCOCCOCCNc1nc(N2CCN(C(=O)[C@H](CCCCN)n3cc([C@@H](N)C(C)CC)nn3)CC2)nc(N2CCN(C(=O)[C@H](Cc3ccc(O)cc3)n3cc([C@@H](N)CC(C)C)nn3)CC2)n1 (stereo partly specified) ?
CDK5 inh: 1; CAL PDZ FP-1: 0; CAL PDZ FP-2: 0; S100A4 inh HTS: -3; Statin myotox sup: -3; dFosB act: -1

How did O=C(c1ccc(S(=O)(=O)N2CCC(c3nc4ccccc4s3)CC2)cc1)N1CCOCC1 do in these assays?
CDK5 inh: -2; CAL PDZ FP-1: -1; CAL PDZ FP-2: -1; dFosB act: -2

How did O=C(NN1C(=O)C2C3C=CC(C4CC34)C2C1=O)c1ccc(Cl)cc1Cl (stereo unspecified) do in these assays?
CDK5 inh: 0; CAL PDZ FP-1: 0; CAL PDZ FP-2: 5; Statin myotox sup: -16; dFosB act: 3

Results for Fc1cccc(COc2ccccc2C(=S)N2CCCC2)c1 ?
CDK5 inh: -2; CAL PDZ FP-2: 43*; S100A4 inh HTS: -17; Statin myotox sup: 6; dFosB act: -6

Results for COc1ccc(/C=C2/Sc3ccc(C(=O)NCCN4CCCCCC4)cc3NC2=O)cc1 ?
CDK5 inh: 0; CAL PDZ FP-1: -1; CAL PDZ FP-2: -4; S100A4 inh HTS: 4; Statin myotox sup: -5; dFosB act: 82*

What do the screens show for `CC(C)[C@H](NC(=O)c1ccccc1)C(=O)OCC(=O)c1ccc2c(c1)NC(=O)CO2`?
CDK5 inh: 2; CAL PDZ FP-1: -1; Statin myotox sup: 5; dFosB act: -9

Screening results: PubChem BioAssay, Broad Institute
